We go through 10 compounds from PMC6459016 (Journal of computer-aided molecular design, 2019).

Where two headings read alike, the source gives them in different places. Where only a bound is given, the exact number is not on record here.

Data set [1] concerns the target T1, recombinant human GALK1 (Homo sapiens, UniProt P51570). Description: GALK1 inhibition assay. The conditions noted are these: for IC50: luminescence GALK1-ATP-depletion assay, ATP 35 μM, galactose 100 μM; for MR (maximal % inhibition): maximal % inhibition at 57 μM compound. The data set is classed as biochemical. A digest of the protocol:
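Recombinant human GALK1 was run in 1536-well format against test compound at 6 doses (3 nM – 57 μM). Reactions were started with ATP (35 μM) and galactose (100 μM), both near their K_M under these conditions. Remaining ATP was read by Kinase-Glo luminescence. Normalized concentration-response data were fitted to a four-parameter logistic to give IC50 and efficacy (maximal response).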

The nature of data set [2]: Rat liver microsome stability. The class given is in vitro ADME. The settings on record: 37 °C, NADPH.
Data set [3] in a line: Kinetic aqueous solubility. The data set is classed as physicochemical. The settings on record: kinetic aqueous solubility in PBS 7.4 buffer from a 10 mM DMSO stock.
Data set [4] can be described thus: Stirring double-sink PAMPA permeability. The data set is classed as in vitro ADME. The settings on record: in-house at NCATS. A digest of the protocol: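 Effective permeability was measured by passive diffusion in a stirring double-sink PAMPA. Sample preparation, analysis and data processing were fully automated.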
The target of data set [5] is T1, recombinant human GALK1. The settings on record: cited from earlier work.

T1 sequence (P51570 whole entry): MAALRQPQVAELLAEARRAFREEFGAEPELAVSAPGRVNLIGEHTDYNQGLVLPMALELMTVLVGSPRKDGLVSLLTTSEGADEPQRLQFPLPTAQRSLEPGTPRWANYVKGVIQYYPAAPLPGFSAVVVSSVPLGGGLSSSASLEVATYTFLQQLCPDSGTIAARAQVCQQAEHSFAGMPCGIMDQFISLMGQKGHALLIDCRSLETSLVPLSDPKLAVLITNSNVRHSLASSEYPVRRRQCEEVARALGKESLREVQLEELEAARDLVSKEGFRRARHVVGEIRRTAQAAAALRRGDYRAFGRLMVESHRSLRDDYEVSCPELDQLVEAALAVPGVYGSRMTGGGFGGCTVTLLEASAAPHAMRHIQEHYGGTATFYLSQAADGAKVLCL

Turning to `COc1ccc(-c2csc(NC(=O)c3ccccc3NS(=O)(=O)c3ccc(C)cc3)n2)cc1` [C5], at recombinant human GALK1 [1], the IC50 (commonly the concentration that gives 50% inhibition) is 11.1 µM and the “MR (maximal % inhibition)” value is listed as 75.9%. Also, in data set [2], the “Microsomal T1/2” value is given as 6.3 m. Moreover, in data set [3], the Solubility was less than 1.0 Ug/ml. For the same compound, in data set [4], the Permeability stood at 30.1 ×10⁻⁶ cm/s.
Taken in the same sequence, the figures for `COc1ccc(S(=O)(=O)Nc2cnccc2C(=O)Nc2nc(-c3ccccc3)cs2)cc1` [C8] were 15.7 µM, 84.5%, 1.6 m, 54.1 Ug/ml and 674.5 ×10⁻⁶ cm/s.
On to `Cc1ccc(S(=O)(=O)Nc2cc(C(F)(F)F)ccc2C(=O)Nc2nc(-c3ccccc3)cs2)cc1` [C3], for which, on recombinant human GALK1 [1], the IC50 was 15.9 µM and the “MR (maximal % inhibition)” value is 92.9%. Besides, in data set [2], the “Microsomal T1/2” value was found to be 15.0 m. In data set [3], the Solubility is less than 1.0 Ug/ml. In data set [4], this compound had a Permeability of 82.2 ×10⁻⁶ cm/s.
Taken in the same sequence, the figures for `Cc1ccc(S(=O)(=O)Nc2cnccc2C(=O)Nc2nc(-c3ccccc3)cs2)cc1` [C2] were 14 µM, 83.5%, 17.0 m, 9.4 Ug/ml and 724.3 ×10⁻⁶ cm/s.
Taken in the same sequence, the figures for `Cc1ccc(-c2csc(NC(=O)c3ccccc3NS(=O)(=O)c3ccc(C)cc3)n2)cc1` [C6] were 14 µM, 81.0%, 2.6 m, less than 1.0 Ug/ml and 35.6 ×10⁻⁶ cm/s.
Taken in the same sequence, the figures for `O=C(Nc1nc(-c2ccccc2)cs1)c1ccncc1NS(=O)(=O)c1ccc(N2CCCC2=O)cc1` [C10] were 44.5 µM, 62.5%, 1.6 m, 57.0 Ug/ml and 313.5 ×10⁻⁶ cm/s.
On to `O=C1CCCC2=C1C(c1[nH]ncc1Cl)N=C(Nc1nc3ccccc3o1)N2` (stereo not shown) [NCGC00238624], for which, at recombinant human GALK1 [5] (GALK1), the IC50 is 4.7 µM. On recombinant human GALK1 [5] (with respect to ATP and galactose substrate), the Mode of inhibition result is “competitive with respect to ATP and uncompetitive to galactose substrate”.
`O=C(Nc1nc(-c2ccccc2)cs1)c1ccncc1NS(=O)(=O)c1ccc(-c2ccccc2)cc1` [C9]: at recombinant human GALK1 [1], the IC50 was 17.7 µM and the “MR (maximal % inhibition)” value was 88.5%. For the same compound, the “Microsomal T1/2” value in data set [2] turned out to be 2.0 m. The compound further registered a Solubility in data set [3] of less than 1.0 Ug/ml. In data set [4], the Permeability was less than 1.0 ×10⁻⁶ cm/s.
Consider `Cc1ccccc1S(=O)(=O)Nc1cnccc1C(=O)Nc1nc(-c2ccccc2)cs1` [C7], for which, on recombinant human GALK1 [1], the IC50 stood at 11.1 µM and the “MR (maximal % inhibition)” value stood at 90.3%. This compound registered a Solubility in data set [3] of 50.0 Ug/ml. The same compound yielded a Permeability in data set [4] of 1064.7 ×10⁻⁶ cm/s.
Take `Cc1ccc(S(=O)(=O)Nc2cc(Cl)c(Cl)cc2C(=O)Nc2nc(-c3ccccc3)cs2)cc1` [C4]: on recombinant human GALK1 [1], the IC50 is 22.2 µM and the “MR (maximal % inhibition)” value stood at 89.3%. Besides, the “Microsomal T1/2” value in data set [2] is on record as 13.0 m. In addition, in data set [3], the Solubility is less than 1.0 Ug/ml. For the same compound, the Permeability in data set [4] was less than 5.0 ×10⁻⁶ cm/s.
